Columns and labels:
[1] = Solubility of the compound; format: physicochemical
PC-3 = experiment: Antiproliferative activity against human PC3 cells at 10 uM after 72 hrs by MTS assay; format: functional; details: PC-3, 72 h
HT-29 [2] = experiment: Antiproliferative activity against human HT-29 cells at 10 uM after 72 hrs by MTS assay; format: functional; details: HT-29, 72 h
How it was run: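 Single-concentration test at 10 μM, with compound in <0.1% DMSO. Cells were plated at 3000/well in triplicate, given a 24 h pre-incubation, then treated for 72 h at 37 °C, 5% CO2. Growth inhibition (%) was read by MTS. HT29 was grown in DMEM + Glutamax-I with 10% FBS. Mean of at least three independent experiments.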

MCF7 [3] = experiment: Antiproliferative activity against human MCF7 cells at 10 uM after 72 hrs by MTS assay; format: functional; details: MCF7, 72 h
[4] = target: Vascular endothelial growth factor receptor 2 (Homo sapiens, UniProt P35968); experiment: Inhibition of recombinant human VEGFR-2 using poly(Glu4/Tyr) and [gamma32P]ATP as substrate after 1 hr by scintillation counting
HT-29 [5] = experiment: Antiproliferative activity against human HT-29 cells after 72 hrs by MTS assay; details: HT-29, 72 h
[6] = target: Epidermal growth factor receptor (Homo sapiens, UniProt P00533); experiment: Inhibition of human EGFR expressed in human A431 cells using poly(Glu4/Tyr) and [gamma32P]ATP as substrate after 1 hr by scintillation counting; parameters: species or system A-431
MCF7 [7] = experiment: Antiproliferative activity against human MCF7 cells after 72 hrs by MTS assay; details: MCF7, 72 h

Sequence of Epidermal growth factor receptor (P00533 whole entry): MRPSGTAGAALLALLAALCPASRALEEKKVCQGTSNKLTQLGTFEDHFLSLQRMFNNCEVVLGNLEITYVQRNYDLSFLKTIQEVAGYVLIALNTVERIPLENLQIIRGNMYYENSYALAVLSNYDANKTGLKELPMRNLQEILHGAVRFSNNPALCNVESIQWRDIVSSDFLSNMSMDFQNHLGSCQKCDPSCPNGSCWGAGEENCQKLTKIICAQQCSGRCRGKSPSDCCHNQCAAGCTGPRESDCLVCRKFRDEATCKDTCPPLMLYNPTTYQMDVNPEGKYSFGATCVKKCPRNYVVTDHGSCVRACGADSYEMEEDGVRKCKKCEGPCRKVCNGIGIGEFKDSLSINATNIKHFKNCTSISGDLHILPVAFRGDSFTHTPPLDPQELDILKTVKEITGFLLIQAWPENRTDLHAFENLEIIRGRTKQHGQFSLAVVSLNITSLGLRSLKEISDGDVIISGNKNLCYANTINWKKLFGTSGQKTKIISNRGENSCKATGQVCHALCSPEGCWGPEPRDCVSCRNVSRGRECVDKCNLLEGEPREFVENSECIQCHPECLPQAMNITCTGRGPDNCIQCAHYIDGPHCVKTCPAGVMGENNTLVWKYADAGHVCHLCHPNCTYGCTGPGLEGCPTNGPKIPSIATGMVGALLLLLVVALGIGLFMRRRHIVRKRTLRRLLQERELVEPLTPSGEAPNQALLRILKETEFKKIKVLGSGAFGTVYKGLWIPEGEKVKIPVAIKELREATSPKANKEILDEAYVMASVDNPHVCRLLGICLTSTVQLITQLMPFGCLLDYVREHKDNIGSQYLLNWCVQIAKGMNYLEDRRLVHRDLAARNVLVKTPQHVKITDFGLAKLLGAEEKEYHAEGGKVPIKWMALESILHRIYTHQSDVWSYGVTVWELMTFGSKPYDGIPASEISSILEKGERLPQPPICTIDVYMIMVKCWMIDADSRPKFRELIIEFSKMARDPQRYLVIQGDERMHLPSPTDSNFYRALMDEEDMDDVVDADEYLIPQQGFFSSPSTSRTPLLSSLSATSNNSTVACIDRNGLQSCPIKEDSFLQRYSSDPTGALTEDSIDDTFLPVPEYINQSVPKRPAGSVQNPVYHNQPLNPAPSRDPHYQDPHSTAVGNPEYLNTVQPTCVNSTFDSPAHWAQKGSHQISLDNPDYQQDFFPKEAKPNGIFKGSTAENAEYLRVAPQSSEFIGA
Sequence of Vascular endothelial growth factor receptor 2 (P35968 whole entry): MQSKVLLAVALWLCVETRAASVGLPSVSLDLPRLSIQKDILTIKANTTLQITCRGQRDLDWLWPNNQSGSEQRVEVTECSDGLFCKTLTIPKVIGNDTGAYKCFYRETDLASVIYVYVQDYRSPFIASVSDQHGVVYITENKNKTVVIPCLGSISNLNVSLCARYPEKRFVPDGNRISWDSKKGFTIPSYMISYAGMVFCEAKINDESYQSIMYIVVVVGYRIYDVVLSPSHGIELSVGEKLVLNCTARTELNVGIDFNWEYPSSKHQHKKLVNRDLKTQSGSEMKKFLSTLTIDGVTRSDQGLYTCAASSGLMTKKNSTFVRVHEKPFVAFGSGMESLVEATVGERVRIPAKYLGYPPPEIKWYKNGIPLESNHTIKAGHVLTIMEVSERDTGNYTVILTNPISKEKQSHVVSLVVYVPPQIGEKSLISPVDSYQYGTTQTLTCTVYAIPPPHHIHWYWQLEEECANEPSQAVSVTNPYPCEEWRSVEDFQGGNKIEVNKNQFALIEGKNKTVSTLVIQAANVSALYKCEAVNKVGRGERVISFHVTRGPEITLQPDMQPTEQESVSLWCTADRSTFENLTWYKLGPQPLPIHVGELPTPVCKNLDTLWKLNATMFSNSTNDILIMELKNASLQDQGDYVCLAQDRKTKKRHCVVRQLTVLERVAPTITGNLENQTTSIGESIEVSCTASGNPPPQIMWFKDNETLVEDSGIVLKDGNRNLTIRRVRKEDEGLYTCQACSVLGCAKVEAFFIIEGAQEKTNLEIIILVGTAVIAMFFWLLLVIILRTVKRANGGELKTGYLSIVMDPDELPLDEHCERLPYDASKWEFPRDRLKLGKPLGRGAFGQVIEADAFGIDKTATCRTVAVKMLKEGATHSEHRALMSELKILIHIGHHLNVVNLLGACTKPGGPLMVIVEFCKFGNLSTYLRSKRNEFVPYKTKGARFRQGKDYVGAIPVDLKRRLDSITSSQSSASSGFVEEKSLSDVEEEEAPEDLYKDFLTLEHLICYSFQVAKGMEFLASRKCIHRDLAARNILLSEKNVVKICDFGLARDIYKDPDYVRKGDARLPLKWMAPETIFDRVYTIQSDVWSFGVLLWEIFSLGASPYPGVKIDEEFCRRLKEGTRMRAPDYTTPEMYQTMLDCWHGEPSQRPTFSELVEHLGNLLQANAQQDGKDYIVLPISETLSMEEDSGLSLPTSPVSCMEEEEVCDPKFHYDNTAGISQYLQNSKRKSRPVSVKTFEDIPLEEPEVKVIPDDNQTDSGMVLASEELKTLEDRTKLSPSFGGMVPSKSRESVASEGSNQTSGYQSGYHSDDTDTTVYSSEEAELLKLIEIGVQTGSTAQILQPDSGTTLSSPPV

SMILES | solubility [1] | inhibition at 10 µM (PC-3) [%] | inhibition at 10 µM (HT-29 [2]) [%] | inhibition at 10 µM (MCF7 [3]) [%] | IC50 [4] [µM] | IC50 (HT-29 [5]) [µM] | IC50 [6] [µM] | IC50 (MCF7 [7]) [µM]
COc1cc2ncnc(Oc3ccc(NC(=O)Nc4ccc(F)c(Cl)c4)cc3)c2cc1OC | Insoluble | – | – | – | – | – | – | –
CCOC(=O)Nc1ccc(Nc2ncnc3cc(OCCN(CC)CC)c(OC)cc23)cc1C | – | 0 | 11 | 0 | – | – | – | –
CCOC(=O)Nc1ccc(Nc2ncnc3cc(OC)c(OC)cc23)cc1 | – | 12 | 16 | 6 | – | – | – | –
CCOC(=O)Nc1ccc(Nc2ncnc3cc(OCCN(CC)CC)c(OC)cc23)cc1Cl | – | 0 | – | 0 | 3.35 | 5.45 | – | –
CCCCOc1cc2c(Nc3ccc(NC(=O)OC)c(Cl)c3)ncnc2cc1OCCN(CC)CC | – | 11 | – | 33 | 7.4 | 2.55 | > 10 | –
CCCCNC(=O)Nc1ccc(Nc2ncnc3cc(OC)c(OC)cc23)cc1 | – | 14 | 16 | 26 | 5.8 | – | > 10 | –
CCCCOc1cc2c(Nc3ccc(Br)cc3F)ncnc2cc1OCCN(CC)CC | – | 31 | – | – | 5.3 | 3.6 | > 10 | 7.7
CCN(CC)CCOc1cc2ncnc(Nc3ccc(C)c(Br)c3)c2cc1OC | – | 36 | – | – | 6.45 | 2.55 | 9.45 | 9.6
COc1cc2ncnc(Oc3ccc(NC(=O)Nc4cccc(Br)c4)cc3)c2cc1OC | Insoluble | 35 | – | – | 0.006 | 9.1 | > 10 | 9.8
COc1cc2ncnc(Oc3ccc(NC(=O)Nc4ccc(Br)cc4)c(C)c3)c2cc1OC | Insoluble | 7 | 2 | 3 | 0.04 | – | > 10 | –
COc1cc2ncnc(Oc3ccc(NC(=O)Nc4ccc(F)c(Cl)c4)c(C)c3)c2cc1OC | Insoluble | – | – | – | – | – | > 10 | –
CCCCOc1cc2c(Nc3ccc(NC(=O)OCC)c(Cl)c3)ncnc2cc1OCCN(CC)CC | – | 40 | – | – | – | 2.5 | 9.15 | 7.1
COc1cc2ncnc(Oc3ccc(NC(=O)Nc4ccccc4)cc3)c2cc1OC | Insoluble | 23 | 10 | 12 | – | – | – | –
COc1cccc(NC(=O)Nc2ccc(Nc3ncnc4cc(OC)c(OC)cc34)cc2)c1 | – | – | – | – | – | – | > 10 | –
CCN(CC)CCOc1cc2ncnc(Nc3ccc(NC(=O)OC)c(C)c3)c2cc1OC | – | 0 | 1 | 0 | 6.95 | – | > 10 | –
COc1cc2ncnc(Oc3ccc(NC(=O)NC4CCCCC4)cc3)c2cc1OC | Insoluble | – | – | – | – | – | – | –
COc1cc2ncnc(Oc3ccc(NC(=O)Nc4ccc(F)cc4F)cc3)c2cc1OC | Insoluble | – | – | – | – | – | – | –
COc1cc2ncnc(Oc3ccc(NC(=O)Nc4ccc5ccccc5c4)cc3)c2cc1OC | Insoluble | – | – | – | – | – | – | –
COc1cc2ncnc(Nc3ccccc3)c2cc1OC | – | 9 | 0 | 7 | 7 | – | 4.3 | –
CCC(=O)Nc1ccc(Nc2ncnc3cc(OC)c(OC)cc23)cc1 | – | – | – | – | – | – | > 10 | –
CCCOC(=O)Nc1ccc(Nc2ncnc3cc(OC)c(OC)cc23)cc1C | – | 6 | 18 | 0 | – | – | – | –
COc1cc2ncnc(Nc3ccc(Br)cc3)c2cc1OC | – | 37 | 2 | 42 | 0.8 | – | 3.6 | –
COc1ccc(NC(=O)Nc2ccc(Oc3ncnc4cc(OC)c(OC)cc34)cc2)cc1 | Insoluble | 12 | 9 | 0 | – | – | – | –
CCCCOC(=O)Nc1ccc(Nc2ncnc3cc(OC)c(OC)cc23)cc1C | – | 4 | 13 | 33 | – | – | – | –
CCCC(=O)Nc1ccc(Nc2ncnc3cc(OC)c(OC)cc23)cc1C | – | 0 | 0 | 5 | 4 | – | – | –

SMILES | solubility [1] | inhibition at 10 µM (PC-3) [%] | inhibition at 10 µM (HT-29 [2]) [%] | inhibition at 10 µM (MCF7 [3]) [%] | IC50 [4] [µM] | IC50 (HT-29 [5]) [µM] | IC50 [6] [µM] | IC50 (MCF7 [7]) [µM]
CCN(CC)CCOc1cc2c(Nc3ccc(Br)cc3F)ncnc2cc1OC | – | 0 | 35 | 0 | 7.45 | – | 9.1 | –
CCCCOc1cc2c(Nc3ccc(NC(=O)OC)c(C)c3)ncnc2cc1OCCN(CC)CC | – | 0 | – | 0 | 9.4 | 6.15 | > 10 | –
COc1cccc(NC(=O)Nc2ccc(Oc3ncnc4cc(OC)c(OC)cc34)cc2)c1 | Insoluble | – | – | – | – | – | > 10 | –
COC(=O)Nc1ccc(Oc2ncnc3cc(OC)c(OC)cc23)cc1 | Insoluble | – | – | – | – | – | – | –
COC(=O)Nc1ccc(Nc2ncnc3cc(OC)c(OC)cc23)cc1Cl | – | 19 | 22 | 0 | – | – | – | –
COc1cc2ncnc(Oc3ccc(NC(=O)Nc4cccc(Br)c4)c(C)c3)c2cc1OC | Insoluble | 25 | 36 | 30 | 0.004 | – | > 10 | –
COc1cc2ncnc(Nc3ccc(Br)cc3F)c2cc1OC | – | 1 | 0 | 31 | – | – | – | –
CCNC(=O)Nc1ccc(Nc2ncnc3cc(OC)c(OC)cc23)cc1 | – | 0 | 0 | 6 | 4.65 | – | > 10 | –
COc1ccc(NC(=O)Nc2cccc(Oc3ncnc4cc(OC)c(OC)cc34)c2)cc1 | Insoluble | – | – | – | – | – | – | –
COc1cc2ncnc(Nc3ccc(NC(=O)OC(C)C)c(C)c3)c2cc1OC | – | – | – | – | – | – | 5.8 | –
COc1cc2ncnc(Oc3ccc(F)c(Cl)c3)c2cc1OC | Insoluble | 5 | 0 | 0 | 9.8 | – | – | –
COc1cc2ncnc(Oc3ccc(NC(=O)Nc4ccc5ccccc5c4)c(C)c3)c2cc1OC | Insoluble | – | – | – | – | – | > 10 | –
CCCCOc1cc2c(Nc3ccc(NC(=O)OCC)c(C)c3)ncnc2cc1OCCN(CC)CC | – | 0 | – | 0 | – | 5.8 | – | –
CCN(CC)CCOc1cc2ncnc(Nc3ccc(Br)cc3F)c2cc1OC | – | 16 | – | 10 | 1 | 7.5 | > 10 | –
CCOC(=O)Nc1ccc(Nc2ncnc3cc(OC)c(OCCN(CC)CC)cc23)cc1C | – | 0 | 36 | 0 | – | – | – | –
COc1cc2ncnc(Oc3cccc(NC(C)=O)c3)c2cc1OC | Insoluble | – | – | – | – | – | – | –
COC(=O)Nc1ccc(Nc2ncnc3cc(OC)c(OC)cc23)cc1 | – | 2 | 10 | 27 | – | – | – | –
COc1cc2ncnc(Oc3cccc(NC(=O)Nc4ccccc4)c3)c2cc1OC | Insoluble | – | – | – | – | – | – | –
CCN(CC)CCOc1cc2ncnc(Nc3ccc(NC(=O)OC)c(Cl)c3)c2cc1OC | – | 0 | 38 | 0 | 5.2 | – | > 10 | –
COc1cc2ncnc(Oc3ccc(NC(=O)Nc4ccc(Br)cc4)cc3)c2cc1OC | Insoluble | – | – | – | – | – | – | –
CCCCNC(=O)Nc1ccc(Oc2ncnc3cc(OC)c(OC)cc23)cc1 | Insoluble | – | – | – | – | – | – | –
CCNC(=O)Nc1ccc(Nc2ncnc3cc(OCCN(CC)CC)c(OC)cc23)cc1 | – | 0 | 0 | 0 | 6.6 | – | > 10 | –
CCOC(=O)Nc1ccc(Oc2ncnc3cc(OC)c(OC)cc23)cc1 | Insoluble | – | – | – | – | – | – | –
CCN(CC)CCOc1cc2ncnc(Nc3ccc(F)c(Cl)c3)c2cc1OC | – | 36 | – | 26 | 6.9 | 5.9 | 9.9 | –

From ChEMBL document CHEMBL2016491, “Synthesis and structure-activity relationships of (aryloxy)quinazoline ureas as novel, potent, and selective vascular endothelial growth factor receptor-2 inhibitors” (J Med Chem, 2012)
